Experimental data reported in the M2OR odorant receptor database.

Tests used:
Conditions in all cases: stereoisomer not certain
Or1m1 (Mus musculus) = biological target: T1, Or1m1 (Mus musculus) (UniProt Q8VFM9)
T1 sequence (whole entry): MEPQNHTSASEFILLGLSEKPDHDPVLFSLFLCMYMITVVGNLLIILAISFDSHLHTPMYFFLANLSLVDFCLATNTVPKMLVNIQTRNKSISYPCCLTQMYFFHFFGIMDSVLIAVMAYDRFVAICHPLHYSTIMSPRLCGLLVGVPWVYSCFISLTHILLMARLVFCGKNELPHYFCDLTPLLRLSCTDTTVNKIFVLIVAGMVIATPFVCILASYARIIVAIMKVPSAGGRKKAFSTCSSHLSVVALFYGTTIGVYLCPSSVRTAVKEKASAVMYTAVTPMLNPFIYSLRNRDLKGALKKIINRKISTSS
In short: (§1)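 Whether a receptor–molecule pair is responsive (active) rests on the original authors' judgment that its measured signal was statistically different from baseline. Pairs without that judgment are non-responsive (inactive). Sources used varied assay methods, commonly transient luciferase assays in mammalian cell lines.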

Or5ar1 (Mus musculus) = biological target: T2, Or5ar1 (Mus musculus) (UniProt Q8VGS3)
T2 sequence (whole entry): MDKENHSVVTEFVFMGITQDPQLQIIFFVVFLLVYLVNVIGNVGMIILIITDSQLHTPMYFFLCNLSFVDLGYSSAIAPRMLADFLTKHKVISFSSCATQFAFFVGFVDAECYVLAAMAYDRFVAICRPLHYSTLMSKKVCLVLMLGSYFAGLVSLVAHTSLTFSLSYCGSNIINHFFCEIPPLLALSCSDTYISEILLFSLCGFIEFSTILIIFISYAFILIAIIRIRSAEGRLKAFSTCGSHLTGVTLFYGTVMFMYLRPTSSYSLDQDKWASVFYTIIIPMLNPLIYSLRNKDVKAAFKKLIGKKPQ
In short: as §1

UniProt A2ATE5 = biological target: T3, UniProt A2ATE5
T3 sequence (whole entry): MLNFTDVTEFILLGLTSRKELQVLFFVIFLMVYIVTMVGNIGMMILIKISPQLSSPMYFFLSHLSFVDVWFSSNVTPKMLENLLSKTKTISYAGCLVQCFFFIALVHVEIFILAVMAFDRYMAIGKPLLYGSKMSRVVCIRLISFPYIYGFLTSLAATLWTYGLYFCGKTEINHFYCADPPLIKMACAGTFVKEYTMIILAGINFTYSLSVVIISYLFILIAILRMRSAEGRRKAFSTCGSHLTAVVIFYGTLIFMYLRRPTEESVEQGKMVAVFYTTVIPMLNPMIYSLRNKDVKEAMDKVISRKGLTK
In short: as §1

UniProt A2AVB0 = biological target: T4, UniProt A2AVB0
T4 sequence (whole entry): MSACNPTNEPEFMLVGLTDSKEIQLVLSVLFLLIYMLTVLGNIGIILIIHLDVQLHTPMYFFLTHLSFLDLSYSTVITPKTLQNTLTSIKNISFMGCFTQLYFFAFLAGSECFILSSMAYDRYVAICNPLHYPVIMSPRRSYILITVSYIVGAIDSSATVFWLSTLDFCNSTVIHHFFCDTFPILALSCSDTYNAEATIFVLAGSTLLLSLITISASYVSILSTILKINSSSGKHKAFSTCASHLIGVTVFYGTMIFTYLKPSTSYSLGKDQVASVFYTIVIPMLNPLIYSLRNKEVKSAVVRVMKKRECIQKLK
In short: as §1

OR9G9 = system: OR9G9
Sequence of OR9G9 (as listed by the source): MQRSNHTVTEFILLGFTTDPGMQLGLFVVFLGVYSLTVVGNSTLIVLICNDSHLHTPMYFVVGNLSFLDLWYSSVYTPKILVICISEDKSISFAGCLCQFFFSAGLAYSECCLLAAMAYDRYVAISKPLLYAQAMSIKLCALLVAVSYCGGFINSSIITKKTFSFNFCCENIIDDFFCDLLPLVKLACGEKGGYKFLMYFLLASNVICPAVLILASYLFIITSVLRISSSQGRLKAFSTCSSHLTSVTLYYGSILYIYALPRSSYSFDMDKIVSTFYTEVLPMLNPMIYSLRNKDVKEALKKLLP
In short: as §1

Or5p57 (Mus musculus) = Or5p57 (Mus musculus) (UniProt Q8VEZ0)
Sequence of Or5p57 (Mus musculus) (Q8VEZ0 whole entry): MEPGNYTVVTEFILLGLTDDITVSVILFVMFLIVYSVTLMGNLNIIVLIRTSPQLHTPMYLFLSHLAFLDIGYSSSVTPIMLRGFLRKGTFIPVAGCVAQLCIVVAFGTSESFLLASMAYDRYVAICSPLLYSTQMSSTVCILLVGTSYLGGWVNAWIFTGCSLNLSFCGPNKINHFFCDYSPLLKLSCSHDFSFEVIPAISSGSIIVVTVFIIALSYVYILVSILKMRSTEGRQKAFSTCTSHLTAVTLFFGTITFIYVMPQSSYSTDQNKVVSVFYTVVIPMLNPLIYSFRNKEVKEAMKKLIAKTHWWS
In short: as §1
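Note: active if original authors judged signal statistically different from baseline.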

Compound | odorant receptor agonist call (Or1m1 (Mus musculus)) | odorant receptor agonist call (Or5ar1 (Mus musculus)) | odorant receptor agonist call (UniProt A2ATE5) | odorant receptor agonist call (UniProt A2AVB0) | odorant receptor agonist call (OR9G9) | odorant receptor agonist call (Or5p57 (Mus musculus))
OCc1ccc2c(c1)OCO2 | inactive | inactive | inactive | inactive | – | –
O=CC=Cc1ccccc1 | inactive | inactive | inactive | inactive | active | –
O=C(O)CCCCCCCBr | – | – | – | – | – | inactive
